NPY1 pot ag: potentiators or agonists of human neuropeptide Y receptor Y1. P25929. NPY-Y1 expressing cells, potentiator/agonist activation. 220,000 tested, 0.37% active. activation, % at 3.6 µM; in the data active means activation above about 33%, passing the limit was not always enough;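 further: cells stimulated with NPY at EC10 then isoproterenol at EC100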
Target sequence (P25929 whole entry, looked up): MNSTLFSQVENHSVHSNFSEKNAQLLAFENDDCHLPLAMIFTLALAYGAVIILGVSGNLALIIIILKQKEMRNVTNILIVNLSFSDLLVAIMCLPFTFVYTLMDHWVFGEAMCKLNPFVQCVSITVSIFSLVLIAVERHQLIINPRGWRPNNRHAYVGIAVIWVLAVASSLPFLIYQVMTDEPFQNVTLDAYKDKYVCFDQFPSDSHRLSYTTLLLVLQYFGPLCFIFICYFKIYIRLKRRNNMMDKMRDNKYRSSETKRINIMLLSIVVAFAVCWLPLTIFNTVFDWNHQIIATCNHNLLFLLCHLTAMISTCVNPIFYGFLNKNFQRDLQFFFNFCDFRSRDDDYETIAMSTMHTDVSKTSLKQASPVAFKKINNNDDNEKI
NPY Y2 blocker: NPY-Y2 (human) receptor antagonism; NPY-Y2 expressing cells, antagonist mode; inhibition, % at 2.7 µM; 140,000 tested, 0.99% active; AID 793; in the data active means inhibition above about 17%
NPY2 pot ag: potentiators or agonists of human neuropeptide Y receptor Y2. activation, % at 3.6 µM. cells expressing NPY-Y2, potentiator/agonist read-out. P49146. 220,000 tested, 0.45% active; in the data active means activation above about 27%;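 further: cells stimulated with NPY near EC25 plus isoproterenol at EC100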
NPY Y1 blocker: blocks the human neuropeptide Y Y1 receptor. inhibition, % at 3.6 µM. HEK293-CNG Y1 cells, membrane potential fluorescence; NPY at EC95, then isoproterenol. 200,000 tested, 1% active. AID 1040. P25929;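 active means inhibition above the campaign mean inhibition of all tested compounds plus 3 SD, cut at about 20% in these data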
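Assay system: HEK293 Y1/CNG channel cell line; Doses: single compound dose of 3.6 µM, 0.4% DMSO; Timing: dye 3 h, compound 60 min room temperature, stimulation 45 min; Technique: Membrane-potential fluorescent dye readout; Measure: % inhibition of NPY effect.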
NPY-Y2 confirm: human NPY-Y2 potentiation or agonism, confirmation. shares compounds with NPY2 pot ag. cell-based NPY-Y2 potentiator/agonist assay. activation, % at 3.6 µM. 450 tested, 20% active; in the data active means activation above about 33%
NPY-Y1 counter: potentiates or activates NPY-Y1, counter-screen for NPY-Y2 hits | activation, % at 3.6 µM | shares compounds with NPY2 pot ag | 450 tested, 20% active | Y1 HEK293-CNG cells, membrane potential fluorescence | AID 1651; in the data active means activation above about 45%;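 further: cells stimulated with submaximal NPY then isoproterenol with phosphodiesterase inhibitor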
NPY-Y1 agonist 2: counter-screen for NPY-Y2 potentiators: agonists of human NPY-Y1 | activation, % at 3.6 µM | 450 tested, 37% active | HEK293 Y1-CNGC, membrane potential fluorescence, agonism | AID 1702 | shares compounds with NPY2 pot ag;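 active means activation above the mean of DMSO-only control wells plus 3 SD, cut at about 18% in these data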;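 further: cells stimulated with 1 µM isoproterenol plus the PDE inhibitor Ro 20-1724; Y1 agonists lower the membrane potential dye signal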
CNGC inhibitor: cyclic nucleotide gated channel inhibition as counter-screen | HEK293-CNG parental, isoproterenol cAMP, membrane potential fluorescence | 450 tested, 32% active | AID 1703 | inhibition, % at 3.6 µM | shares compounds with NPY2 pot ag;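 active means inhibition above the control-well mean plus 3 SD of those wells, cut at about 22% in these data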
NPY-Y2 ag 2: activates human NPY-Y2 receptor in potentiator counter-screen; HEK293 Y2/CNGC cells, membrane potential fluorescence, agonist mode; 450 tested, 56% active; activation, % at 3.6 µM; shares compounds with NPY2 pot ag;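 active means activation above the mean of solvent-only control wells plus 3 SD, cut at about 10% in these data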;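 further: cells stimulated by isoproterenol with no NPY added so direct agonism is tested; agonism lowers probe fluorescence through less cAMP and CNG channel opening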
A number is an active result. Compounds with a hit are over-represented: about 1.9% of the library has one in this group of screens.

For Nc1[nH]nc2c1NN(c1ccc(Cl)cc1Cl)N2 the results were NPY1 pot ag inactive, NPY Y2 blocker inactive, NPY2 pot ag 32, NPY Y1 blocker inactive, NPY-Y2 confirm inactive, NPY-Y1 counter inactive, NPY-Y1 agonist 2 inactive, CNGC inhibitor 24 and NPY-Y2 ag 2 21.
Screening COC(=O)CSc1nnc(CNc2ccc(Cl)cc2)n1-c1ccccc1 returned NPY1 pot ag inactive, NPY Y2 blocker inactive, NPY2 pot ag inactive and NPY Y1 blocker inactive.
`O=C(NNc1ccc(C(F)(F)F)cc1[N+](=O)[O-])c1ccc(NS(=O)(=O)c2ccc(F)cc2)cc1` gave NPY1 pot ag inactive, NPY Y2 blocker inactive, NPY2 pot ag 45, NPY Y1 blocker inactive, NPY-Y2 confirm 58, NPY-Y1 counter 72, NPY-Y1 agonist 2 62, CNGC inhibitor 62 and NPY-Y2 ag 2 62.
Screening Cc1ccc(C(=O)Nc2cc([N+](=O)[O-])ccc2C)cc1 returned NPY1 pot ag inactive, NPY2 pot ag inactive and NPY Y1 blocker inactive.
Screening N=c1c(-c2nc3ccccc3[nH]2)cc(C(=O)c2ccco2)nn1-c1ccccc1 returned NPY1 pot ag inactive, NPY Y2 blocker inactive, NPY2 pot ag 38, NPY Y1 blocker inactive, NPY-Y2 confirm 83, NPY-Y1 counter 108, NPY-Y1 agonist 2 80, CNGC inhibitor 73 and NPY-Y2 ag 2 80.
Screening Cc1c(C(=O)O)[nH]c2ccc([N+](=O)[O-])cc12 returned NPY1 pot ag inactive, NPY2 pot ag 30, NPY Y1 blocker inactive, NPY-Y2 confirm inactive, NPY-Y1 counter inactive, NPY-Y1 agonist 2 39, CNGC inhibitor inactive and NPY-Y2 ag 2 31.
For CCC(C)N(C)C1CCN(C(=S)Nc2cccc(OC)c2)CC1 (stereo not given) the results were NPY1 pot ag inactive, NPY2 pot ag 82, NPY Y1 blocker inactive, NPY-Y2 confirm inactive, NPY-Y1 counter inactive, NPY-Y1 agonist 2 inactive, CNGC inhibitor inactive and NPY-Y2 ag 2 inactive.
Screening COc1ccc(OCC(O)CNC(=O)Nc2ccccc2)cc1 (stereo not given) returned NPY1 pot ag inactive, NPY2 pot ag 44, NPY-Y2 confirm inactive, NPY-Y1 counter inactive, NPY-Y1 agonist 2 inactive, CNGC inhibitor inactive and NPY-Y2 ag 2 inactive.
Screening CN(Cc1ccccc1)C(=O)COC(=O)c1cc(NS(=O)(=O)c2cccs2)ccc1O returned NPY1 pot ag inactive, NPY2 pot ag 35, NPY Y1 blocker inactive, NPY-Y2 confirm inactive, NPY-Y1 counter inactive, NPY-Y1 agonist 2 inactive, CNGC inhibitor inactive and NPY-Y2 ag 2 inactive.
`O=C(O)C1CC1C(=O)Nc1cc(F)ccc1F` (stereo not given) gave NPY1 pot ag inactive, NPY2 pot ag 28, NPY Y1 blocker inactive, NPY-Y2 confirm inactive, NPY-Y1 counter inactive, NPY-Y1 agonist 2 inactive, CNGC inhibitor inactive and NPY-Y2 ag 2 inactive.
For NNc1ccc(Cl)c(C(=O)O)c1 the results were NPY1 pot ag inactive and NPY2 pot ag inactive.
Screening Cc1nc(C)c(NC(=O)OC(C)C)cc1NC(=O)OC(C)C returned NPY1 pot ag inactive, NPY2 pot ag inactive and NPY Y1 blocker inactive.
Screening Nc1nnn(CC(=O)N/N=C/C=C/c2ccccc2)n1 returned NPY1 pot ag inactive and NPY2 pot ag inactive.
For CCOCC(=O)Nc1ccc([N+](=O)[O-])cc1C the results were NPY1 pot ag inactive, NPY2 pot ag inactive and NPY Y1 blocker inactive.
Cc1ccc(OCC(=O)c2ccc(Cl)s2)c([N+](=O)[O-])n1 was read as NPY1 pot ag inactive, NPY2 pot ag inactive and NPY Y1 blocker inactive.
`COc1cccc(-c2cc(C(=O)Nc3ccc4c(c3)OCCO4)c3ccccc3n2)c1` gave NPY1 pot ag inactive, NPY Y2 blocker inactive, NPY2 pot ag inactive and NPY Y1 blocker inactive.

Assay outcomes as filed in PubChem BioAssay.
